Measured values taken from ChEMBL document CHEMBL1134232, “Phenylcyclohexene and phenylcyclohexadiene substituted compounds having retinoid antagonist activity” (Bioorg Med Chem Lett, 2001).

Columns and labels:
[1] = target: T1, Retinoic acid receptor beta (Homo sapiens, UniProt P10826); experiment: Ability to inhibit TTNPB-induced transactivation at retinoic acid receptor beta
T1 sequence (P10826 whole entry): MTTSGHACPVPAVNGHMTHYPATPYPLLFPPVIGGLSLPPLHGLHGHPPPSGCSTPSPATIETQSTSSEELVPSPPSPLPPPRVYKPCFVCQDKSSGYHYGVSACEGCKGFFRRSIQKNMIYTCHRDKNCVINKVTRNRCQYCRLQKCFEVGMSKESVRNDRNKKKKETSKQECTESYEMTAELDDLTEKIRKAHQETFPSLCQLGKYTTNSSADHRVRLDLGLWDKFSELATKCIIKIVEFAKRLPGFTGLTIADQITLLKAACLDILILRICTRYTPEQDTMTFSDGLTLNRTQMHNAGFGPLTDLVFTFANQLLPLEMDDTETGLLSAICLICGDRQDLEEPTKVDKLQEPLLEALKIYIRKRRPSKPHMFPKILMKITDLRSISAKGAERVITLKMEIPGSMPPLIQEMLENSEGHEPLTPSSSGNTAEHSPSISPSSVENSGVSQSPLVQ

[2] = target: T2, Retinoic acid receptor alpha (Homo sapiens, UniProt P10276); experiment: Ability to inhibit TTNPB-induced transactivation at retinoic acid receptor alpha
T2 sequence (P10276 whole entry): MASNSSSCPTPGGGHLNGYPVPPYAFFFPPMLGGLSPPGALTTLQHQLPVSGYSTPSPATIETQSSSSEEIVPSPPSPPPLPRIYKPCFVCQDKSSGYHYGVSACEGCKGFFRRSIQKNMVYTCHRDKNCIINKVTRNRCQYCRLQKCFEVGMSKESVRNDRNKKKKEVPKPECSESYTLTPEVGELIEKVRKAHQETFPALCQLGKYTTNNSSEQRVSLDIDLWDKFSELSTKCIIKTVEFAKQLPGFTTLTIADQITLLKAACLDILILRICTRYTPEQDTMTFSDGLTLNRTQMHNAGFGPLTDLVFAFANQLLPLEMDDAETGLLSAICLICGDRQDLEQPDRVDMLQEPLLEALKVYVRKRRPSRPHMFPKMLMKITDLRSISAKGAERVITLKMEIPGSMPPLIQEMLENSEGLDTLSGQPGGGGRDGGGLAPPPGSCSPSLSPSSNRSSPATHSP

[3] = target: T2, Retinoic acid receptor alpha; experiment: Binding affinity towards retinoic acid receptor alpha was determined using [3H]ATRA (5 nM) as radioligand
[4] = target: T3, Retinoic acid receptor gamma (Homo sapiens, UniProt P13631); experiment: Ability to inhibit TTNPB-induced transactivation at retinoic acid receptor gamma
T3 sequence (P13631 whole entry): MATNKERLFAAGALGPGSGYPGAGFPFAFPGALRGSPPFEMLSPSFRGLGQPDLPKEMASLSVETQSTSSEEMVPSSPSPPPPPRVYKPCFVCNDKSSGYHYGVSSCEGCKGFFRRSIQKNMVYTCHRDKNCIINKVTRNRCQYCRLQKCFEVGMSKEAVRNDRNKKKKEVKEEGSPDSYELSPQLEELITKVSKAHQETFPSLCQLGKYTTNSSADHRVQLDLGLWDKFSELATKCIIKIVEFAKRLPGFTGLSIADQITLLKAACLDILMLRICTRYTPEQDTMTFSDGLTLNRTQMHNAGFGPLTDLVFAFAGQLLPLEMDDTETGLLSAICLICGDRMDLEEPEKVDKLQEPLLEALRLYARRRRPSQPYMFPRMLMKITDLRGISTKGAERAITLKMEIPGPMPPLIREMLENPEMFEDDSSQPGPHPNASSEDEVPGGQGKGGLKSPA

[5] = target: T3, Retinoic acid receptor gamma; experiment: Binding affinity towards retinoic acid receptor gamma was determined using [3H]ATRA (5 nM) as radioligand
[6] = target: T1, Retinoic acid receptor beta; experiment: Binding affinity towards retinoic acid receptor beta was determined using [3H]ATRA (5 nM) as radioligand
[7] = target: T4, Retinoic acid receptor alpha (Homo sapiens) (UniProt P10276); experiment: Efficacy of TTNPB (10 nM) function at retinoic acid receptor alpha, antagonized at highest dose tested (10⁴ nM)
T4 sequence (whole entry): T2 sequence (P10276 whole entry)
How it was run: (§1)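 In the RAR transactivation assay with 10 nM TTNPB, efficacy is the percent of TTNPB transcriptional activity antagonized at the highest dose tested (10⁴ nM). Each receptor subtype is tested separately.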

[8] = target: T2, Retinoic acid receptor alpha; experiment: Antagonist activity of TTNPB (10 nM) function at retinoic acid receptor alpha; format: functional
How it was run: (§2)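 Transactivation assay run separately at RARα, RARβ and RARγ. Test compound is applied at varying concentrations against 10 nM TTNPB, held constant. Inhibition of TTNPB-driven transcriptional activation is measured, and IC50 is calculated as the half-maximal inhibition concentration.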

[9] = target: T3, Retinoic acid receptor gamma; experiment: Antagonist activity of TTNPB (10 nM) function at retinoic acid receptor gamma; format: functional; how it was run: as §2
[10] = target: T5, Retinoic acid receptor beta (Homo sapiens) (UniProt P10826); experiment: Efficacy of TTNPB (10 nM) function at retinoic acid receptor beta (10 uM); how it was run: as §1
T5 sequence (whole entry): T1 sequence (P10826 whole entry)

[11] = target: T1, Retinoic acid receptor beta; experiment: Antagonist activity of TTNPB (10 nM) function at retinoic acid receptor beta; format: functional; how it was run: as §2
[12] = target: T6, Retinoic acid receptor gamma (Homo sapiens) (UniProt P13631); experiment: Efficacy of TTNPB (10 nM) function at retinoic acid receptor gamma (10 uM); how it was run: as §1
T6 sequence (whole entry): T3 sequence (P13631 whole entry)

SMILES	EC50 [1] [nM]	EC50 [2] [nM]	Kd [3] [nM]	EC50 [4] [nM]	Kd [5] [nM]	Kd [6] [nM]	Efficacy [7] [%]	IC50 [8] [nM]	IC50 [9] [nM]	Efficacy [10] [%]	IC50 [11] [nM]	Efficacy [12] [%]
CC1(C)CCC(C)(C)c2cc(C/C=C/c3ccc(C(=O)O)cc3)ccc21	8	30	36	4	26	5	–	–	–	–	–	–
CCc1ccc(C2=C(/C=C/C#Cc3ccc(C(=O)O)cc3)C(C)(C)CCC2)cc1	–	–	–	–	–	–	97	220	3	96	40	95
CC1=C(/C=C/C#Cc2ccc(C(=O)O)cc2)C(C)(C)CCC1	7	435	135	–	190	20	–	–	–	–	–	–
Cc1ccc(C2=C(/C=C/C#Cc3ccc(C(=O)O)cc3)C(C)(C)CCC2)cc1	–	–	–	–	–	–	93	210	5	92	22	96
CC1(C)CCCC(c2ccc(C(C)(C)C)cc2)=C1/C=C/C#Cc1ccc(C(=O)O)cc1	–	–	875	–	331	25	94	–	–	96	–	95
Cc1ccc(C2=CCC(C)(C)c3ccc(C#Cc4ccc(C(=O)O)cc4)cc32)cc1	–	–	17	–	–	–	91	31	3	97	20	98

Continued, values first:

EC50 [1] [nM]	EC50 [2] [nM]	Kd [3] [nM]	EC50 [4] [nM]	Kd [5] [nM]	Kd [6] [nM]	Efficacy [7] [%]	IC50 [8] [nM]	IC50 [9] [nM]	Efficacy [10] [%]	IC50 [11] [nM]	Efficacy [12] [%]	SMILES
–	–	> 1000	–	> 1000	87	–	–	–	–	–	–	CC1(C)C=C(/C=C/C#Cc2ccc(C(=O)O)cc2)C(c2ccc(C(C)(C)C)cc2)=CC1
–	–	252	–	31	53	96	–	–	94	–	97	Cc1ccc(C2=CCC(C)(C)C=C2/C=C/C#Cc2ccc(C(=O)O)cc2)cc1
